From ChEMBL document CHEMBL1121539, “Antitumor structure-activity relations. Nitrosoureas vs. L-1210 leukemia” (J Med Chem, 1980)

Experiments:
L1210 [1] = assay: Toxicity against L-1210 leukemia cells in mice after intraperitoneal administration, activity is expressed as LD10; set-up: LD10: unit not given here; conditions: mouse, in vivo, ip
[2] = Partition coefficient (logP); type: physicochemical; conditions: octanol/water
How it was run: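 Shake partitioning between octanol and distilled water gave log P. For carboxylate substituents, log P was taken in 0.1 N NaOH, with Na+ as counterion.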

L1210 [3] = assay: Tested for 3 log kill of leukemia cells; type: functional, Mus musculus
How it was run: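 L-1210 leukemia cells (10^4) were inoculated intracerebrally into BDF2 mice, and drug was given intraperitoneally. The end point was the dose giving 3 log kill, expressed as log 1/C. The value comes from one or more individual experiments.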

Row | Structure (SMILES) | log(1/LD10) (L1210 [1]) | logP ([2]; read-out: logP) | log(1/C) (L1210 [3]) | LD10 (L1210 [1]) | logP [2]
1 | CC(NC(=O)N(CCCl)N=O)C(=O)O (stereo not drawn) | 0.511 | 0.5 | 0.918 |  | 
2 | CCCCCC(C)NC(=O)N(CCCl)N=O (stereo not drawn) | 0.642 | 3.55 | 0.853 |  | 
3 | O=NN(CCF)C(=O)NC1CCCCC1 | 0.806 | 2.25 | 1.34 |  | 
4 | O=NN(CCCl)C(=O)N[C@H]1CC[C@H](CC(=O)O)CC1 | 0.863 | 2.16 | 1.65 |  | 
5 | CC(C)(C)C1CCC(NC(=O)N(CCCl)N=O)CC1 (stereo not drawn) | -0.212 | 4.66 | 0.684 |  | 
6 | O=NN(CCF)C(=O)NCCF | 1.37 | 0.38 | 1.6 |  | 
7 | O=NN(CCCl)C(=O)NC1CCC(Cl)CC1 (stereo not drawn) | 0.738 | 2.66 | 1.25 |  | 
8 | O=NN(CCCl)C(=O)NC12CC3CC(CC(C3)C1)C2 | 0.664 | 3.62 | 1.16 |  | 
9 | Cc1cc(C)c(NC(=O)N(CCCl)N=O)c(C)c1 | 0.675 | 3.11 | 1.58 |  | 
10 | C[C@H]1CCC[C@H](NC(=O)N(CCCl)N=O)C1 |  |  | 1.09 | 0.352 | 3.3
11 | CO[C@H]1CC[C@H](NC(=O)N(CCCl)N=O)CC1 | 0.841 | 2.09 | 1.44 |  | 
12 | C[C@H]1CCC[C@@H](NC(=O)N(CCCl)N=O)C1 | 0.315 | 3.37 | 1.09 |  | 
13 | CC(=O)OCC1OC(NC(=O)N(CCCl)N=O)C(OC(C)=O)C(OC(C)=O)C1OC(C)=O (stereo not drawn) | 1.41 | 1.04 |  |  | 
14 | O=NN(CCCl)C(=O)N[C@@H]1CCC[C@H](O)C1 | 0.698 | 1.11 | 1.28 |  | 
15 | NC(=O)N(CCCl)N=O | 1.43 | 0.57 | 1.05 |  | 
16 | O=NN(CCCl)C(=O)NC1CCSc2ccccc21 (stereo not drawn) | 0.585 | 2.91 | 1.4 |  | 
17 | O=NN(CCCl)C(=O)NC(Cc1ccccc1)C(=O)O (stereo not drawn) | 0.563 | 2.59 | 1.1 |  | 

Row | Structure (SMILES) | log(1/LD10) (L1210 [1]) | logP ([2]; read-out: logP) | log(1/C) (L1210 [3]) | LD10 (L1210 [1]) | logP [2]
18 | CC(=O)OC1OC(C)C(OC(C)=O)C(OC(C)=O)C1NC(=O)N(CCCl)N=O (stereo not drawn) | 1.21 | 1.32 | 1.93 |  | 
19 | O=NN(CCF)C(=O)N[C@H]1CC[C@H](C(=O)O)CC1 |  |  | 1.21 |  | 1.1
20 | O=NN(CCCl)C(=O)N[C@H]1CCCC[C@@H]1Cl | 0.672 |  | 1.34 |  | 
21 | C[C@H]1CC[C@@H](NC(=O)N(CCCl)N=O)CC1 | 0.435 | 3.3 |  |  | 
22 | CC1CC(O)C(NC(=O)N(CCCl)N=O)C(O)C1 (stereo not drawn) | 1.12 | 0.69 |  |  | 
23 | C[C@H]1CC[C@H](NC(=O)N(CCCl)N=O)CC1 | 0.771 |  | 1.55 |  | 
24 | CC(=O)OCC1OCC(NC(=O)N(CCCl)N=O)C(OC(C)=O)C1OC(C)=O (stereo not drawn) |  | 1.87 | 1.79 |  | 
25 | O=NN(CCCl)C(=O)NC1C(O)CCCC1O (stereo not drawn) | 1.17 | 0.16 |  |  | 
26 | O=NN(CCCl)C(=O)NC1CCC(=O)NC1=O (stereo not drawn) | 1.16 |  | 1.8 |  | 
27 | O=NN(CCF)C(=O)NC1CCCCCCCCCCC1 | 0.496 | 5.22 |  |  | 
28 | O=NN(CCCl)C(=O)NCCCl [CARMUSTINE] | 0.718 |  | 1.59 |  | 
29 | COC(=O)[C@H]1CC[C@H](NC(=O)N(CCCl)N=O)CC1 | 1.05 | 1.89 |  |  | 
30 | O=NN(CCCl)C(=O)NC1CCCCC1 [LOMUSTINE] | 0.613 |  | 1.25 |  | 
31 | COC1OC(COC(C)=O)C(OC(C)=O)C(NC(=O)N(CCCl)N=O)C1OC(C)=O (stereo not drawn) | 1.06 | 0.67 |  |  | 
32 | O=NN(CCCl)C(=O)N[C@H]1CC[C@@H](O)CC1 | 0.735 |  | 1.36 |  | 
33 | O=NN(CCCl)C(=O)NC1CCC(NC(=O)N(CCCl)N=O)CC1 (stereo not drawn) | 0.66 | 3.57 |  |  | 
